What was measured:
Conditions in all cases: in vivo
[1] = tested on: Canis familiaris; experiment: Saluretic property was estimated by the excretion of Na+ in dog administered intravenously; microequiv of Na+/min at 5 mg/kg iv stat, 100-249; format: ADME, organism-based, Canis lupus familiaris; design: dose 5 mg/kg, route intravenous
Procedure, shortened: (§1)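 Dogs of 15-20 kg were given a single stat intravenous dose of 5 mg/kg and Na+ excretion was measured in microequiv/min. The score is the average of two dogs, or three where designated.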

[2] = tested on: Rattus norvegicus; experiment: Saluretic property was estimated by the excretion of Na+ in rat administered orally; microequiv of Na+ at 50 mg/kg […]; format: ADME, organism-based; design: dose 50 mg/kg
Procedure, shortened: (§2)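 Rats dosed orally; urinary Na+ excretion (microequiv) scored per dose level. Each score is the geometric mean of three animals per cage, with three cages per dose.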

[3] = tested on: Rattus norvegicus; experiment: Saluretic property was estimated by the excretion of Na+ in rat administered orally; microequiv of Na+ at 81 mg/kg […]; format: ADME, organism-based; design: dose 81 mg/kg; procedure, shortened: as §2
[4] = tested on: Rattus norvegicus; experiment: Saluretic property was estimated by the excretion of Na+ in rat administered orally; microequiv of Na+ at 16.5 mg/kg […]; format: ADME, organism-based; design: dose 16.5 mg/kg; procedure, shortened: as §2
[5] = tested on: Rattus norvegicus; experiment: Saluretic property was estimated by the excretion of Na+ in rat administered orally; microequiv of Na+ at 5 mg/kg […]; format: ADME, organism-based; design: dose 5 mg/kg; procedure, shortened: as §2
[6] = tested on: Rattus norvegicus; experiment: Saluretic property (excretion of Na+ in rat after PO dosing); format: ADME, organism-based; procedure, shortened: as §2
[7] = species: Rattus norvegicus; experiment: Saluretic property (excretion of Na+ in rat); format: ADME, organism-based; procedure, shortened: as §2
[8] = tested on: Canis familiaris; experiment: Saluretic property was estimated by the excretion of Na+ in dog administered intravenously; microequiv of Na+/min at 5 mg/kg iv stat, 0-99; format: ADME, organism-based, Canis lupus familiaris; design: dose 5 mg/kg, route intravenous; procedure, shortened: as §1
[9] = tested on: Canis familiaris; experiment: Saluretic property was estimated by the excretion of Na+ in dog administered intravenously; microequiv of Na+/min at 5 mg/kg iv stat, 600-799; format: ADME, organism-based, Canis lupus familiaris; design: dose 5 mg/kg, route intravenous; procedure, shortened: as §1
[10] = tested on: Canis familiaris; experiment: Saluretic property was estimated by the excretion of Na+ in dog administered intravenously; microequiv of Na+/min at 5 mg/kg iv stat, 400-599; format: ADME, organism-based, Canis lupus familiaris; design: dose 5 mg/kg, route intravenous; procedure, shortened: as §1
[11] = tested on: Canis familiaris; experiment: Saluretic property was estimated by the excretion of Na+ in dog administered intravenously; microequiv of Na+/min at 5 mg/kg iv stat, […]; format: ADME, organism-based, Canis lupus familiaris; design: dose 5 mg/kg, route intravenous; procedure, shortened: as §1
[12] = tested on: Rattus norvegicus; experiment: Saluretic property was estimated by the excretion of Na+ in rat administered orally; microequiv of Na+ at 1 mg/kg […]; format: ADME, organism-based; design: dose 1 mg/kg; procedure, shortened: as §2
[13] = tested on: Canis familiaris; experiment: Saluretic property was estimated by the excretion of Na+ in dog administered intravenously; microequiv of Na+/min at 5 mg/kg iv stat, 250-399; format: ADME, organism-based, Canis lupus familiaris; design: dose 5 mg/kg, route intravenous; procedure, shortened: as §1
[14] = tested on: Canis familiaris; experiment: Saluretic property was estimated by the excretion of Na+ in dog administered intravenously; microequiv of Na+/min at 5 mg/kg iv stat, >900; format: ADME, organism-based, Canis lupus familiaris; design: dose 5 mg/kg, route intravenous; procedure, shortened: as §1
[15] = tested on: Canis familiaris; experiment: Saluretic property was estimated by the excretion of Na+ in dog administered intravenously; microequiv of Na+/min at 5 mg/kg iv stat, 800-899; format: ADME, organism-based, Canis lupus familiaris; design: dose 5 mg/kg, route intravenous; procedure, shortened: as §1

| Saluretic potency [4] | Saluretic potency [6] | Saluretic potency [7] | Saluretic potency [8] | Compound | also measured |
| --- | --- | --- | --- | --- | --- |
| – | – | – | – | CCOC(=O)COc1c(I)cc(C(C)(C)C)cc1CN.Cl | Saluretic potency [1]: 100 u equiv min-1; Saluretic potency [2]: < 0.2 u equiv; Saluretic potency [3]: < 0.3 u equiv |
| 0.6 u equiv | 1.8 u equiv | 2.4 u equiv | – | CN(C)S(=O)(=O)Oc1c(I)cc(C(C)(C)C)cc1CN.Cl | Saluretic potency [5]: 0.4 u equiv |
| – | < 0.2 u equiv | < 0.3 u equiv | 0 u equiv min-1 | CCN(CC)C(=O)COc1c(I)cc(C(C)(C)C)cc1CN.Cl | – |
| – | < 0.2 u equiv | < 0.3 u equiv | – | CC(C)(C)c1cc(I)c(O)c(CNC2=NCCC2)c1.Cl | – |
| 2.7 u equiv | 3.3 u equiv | – | – | CCCCNCc1cc(C(C)(C)C)cc(I)c1O.Cl | Saluretic potency [9]: 600 u equiv min-1; Saluretic potency [5]: 1.4 u equiv |
| 0.5 u equiv | 1.2 u equiv | 1.5 u equiv | 0 u equiv min-1 | CC(C)(C)c1cc(I)c(O)c(CNCCN)c1.Cl | Saluretic potency [5]: 0.3 u equiv |
| – | < 0.2 u equiv | < 0.3 u equiv | – | CC(C)(C)c1cc(I)c(O)c(CNC2CCCCC2)c1.Cl | – |
| 1.4 u equiv | 2.4 u equiv | 2.9 u equiv | – | CCNS(=O)(=O)Oc1c(I)cc(C(C)(C)C)cc1CN.Cl | Saluretic potency [5]: 0.5 u equiv; Saluretic potency [10]: 400 u equiv min-1 |
| – | < 0.2 u equiv | < 0.3 u equiv | – | CC(C)(C)c1cc(I)c(OS(C)(=O)=O)c(CN)c1.Cl | – |
| 0.6 u equiv | 1.8 u equiv | 2.4 u equiv | – | CC(C)(C)c1cc(I)c(OS(=O)(=O)c2ccccc2)c(CN)c1.Cl | Saluretic potency [5]: 0.4 u equiv |
| – | < 0.2 u equiv | < 0.3 u equiv | 0 u equiv min-1 | COc1c(I)cc(C(C)(C)C)cc1CN.Cl | – |
| – | < 0.2 u equiv | < 0.3 u equiv | – | CC(C)(C)c1cc(I)c(OCC(N)=O)c(CN)c1.Cl | Saluretic potency [1]: 100 u equiv min-1 |
| 3.3 u equiv | 3.6 u equiv | – | – | CNCc1cc(C(C)(C)C)cc(I)c1O | Saluretic potency [11]: 250 u equiv min-1; Saluretic potency [12]: 0.7 u equiv; Saluretic potency [5]: 2.6 u equiv |
| – | – | – | 0 u equiv min-1 | CC(C)(C)c1cc(Cl)c(O)c(C[n+]2ccc(N)cc2)c1.[Cl-] | – |
| 0.4 u equiv | 0.7 u equiv | 0.9 u equiv | – | CC(C)(C)c1cc(I)c2c(c1)CNC(=O)O2 | – |
| 2.7 u equiv | 3.3 u equiv | – | 0 u equiv min-1 | CN(C)Cc1cc(C(C)(C)C)cc(I)c1O | Saluretic potency [5]: 1.4 u equiv |
| – | < 0.2 u equiv | < 0.3 u equiv | 0 u equiv min-1 | CC(C)(C)c1cc(Cl)c(O)c(C[n+]2ccccc2)c1.[Cl-] | – |
| 0.5 u equiv | 1.2 u equiv | 1.5 u equiv | – | CC(C)(C)c1cc(I)c(O)c(CNS(=O)(=O)O)c1 | Saluretic potency [5]: 0.3 u equiv |
| – | < 0.2 u equiv | < 0.3 u equiv | 0 u equiv min-1 | CC(C)(C)c1cc(I)c(O)c(CNC(N)=O)c1 | – |
| – | < 0.2 u equiv | < 0.3 u equiv | 0 u equiv min-1 | CC(C)(C)c1cc(Cl)c(O)c(CNS(N)(=O)=O)c1 | – |
| – | < 0.2 u equiv | < 0.3 u equiv | – | CC(C)(C)c1cc(I)c(O)c(CN=C(N)N)c1 | – |

| Saluretic potency [4] | Saluretic potency [6] | Saluretic potency [7] | Saluretic potency [8] | Compound | also measured |
| --- | --- | --- | --- | --- | --- |
| – | < 0.2 u equiv | < 0.3 u equiv | – | CC(C)(C)OC(=O)NCc1cc(C(C)(C)C)cc(I)c1O | – |
| – | < 0.2 u equiv | < 0.3 u equiv | – | CC(C)(C)c1cc(Cl)c2c(c1)CNC(=O)CO2 | – |
| 0.5 u equiv | 1.2 u equiv | 1.5 u equiv | 0 u equiv min-1 | O=C(CCl)NCc1c(O)c(Cl)cc(Cl)c1Cl | Saluretic potency [5]: 0.3 u equiv |
| – | < 0.2 u equiv | < 0.3 u equiv | – | CC(C)(C)c1cc(I)c2c(c1)CNS(=O)(=O)O2 | – |
| – | < 0.2 u equiv | < 0.3 u equiv | – | Oc1c(Cl)cc(Cl)c(Cl)c1CN1CCOCC1 | Saluretic potency [1]: 100 u equiv min-1 |
| – | < 0.2 u equiv | < 0.3 u equiv | 0 u equiv min-1 | Oc1c(Cl)cc(Cl)c(Cl)c1CN1CCCCC1 | – |
| 0.6 u equiv | 1.8 u equiv | 2.4 u equiv | – | O=C(NCc1c(O)c(Cl)cc(Cl)c1Cl)C(F)(F)F | Saluretic potency [5]: 0.4 u equiv |
| – | < 0.2 u equiv min-1 | < 0.3 u equiv | – | NCC(=O)NCc1c(O)c(Cl)cc(Cl)c1Cl | Saluretic potency [1]: 100 u equiv min-1 |
| – | < 0.2 u equiv | < 0.3 u equiv | – | CC(C)(C)c1cc(Cl)c(O)c(/C=N/N=C(/N)S)c1 | Saluretic potency [1]: 100 u equiv min-1 |
| – | < 0.2 u equiv | < 0.3 u equiv | 0 u equiv min-1 | COc1c(Cl)cc(Cl)c(Cl)c1CN.Cl | – |
| – | < 0.2 u equiv | < 0.3 u equiv | 0 u equiv min-1 | CC(C)(C)c1cc(Cl)c2c(c1)CNCCO2.Cl | – |
| 1.4 u equiv | 2.4 u equiv | 2.9 u equiv | – | CC(C)(C)c1cc(I)c(OS(=O)(=O)O)c(CN)c1 | Saluretic potency [5]: 0.5 u equiv |
| – | < 0.2 u equiv | < 0.3 u equiv | – | CC(C)(C)c1cc(I)c(O)c(Cn2cnnn2)c1 | Saluretic potency [1]: 100 u equiv min-1 |
| – | < 0.2 u equiv | < 0.3 u equiv | – | O=C(NCc1c(O)c(Cl)cc(Cl)c1Cl)C(Cl)(Cl)Cl | Saluretic potency [13]: 400 u equiv min-1 |
| – | < 0.2 u equiv | < 0.3 u equiv | 0 u equiv min-1 | O=CNCc1c(O)c(Cl)cc(Cl)c1Cl | – |
| – | < 0.2 u equiv | < 0.3 u equiv | – | CC(C)(C)c1cc(Cl)c(O)c(/C=N/N=C(N)N)c1 | Saluretic potency [1]: 100 u equiv min-1 |
| 4.2 u equiv | 3.9 u equiv | – | – | CC(C)(C)c1cc(Cl)c(O)c(CN)c1.Cl | Saluretic potency [14]: > 900 u equiv min-1; Saluretic potency [12]: 2.1 u equiv; Saluretic potency [5]: 3.6 u equiv |
| 4.2 u equiv | 3.9 u equiv | – | – | CC(C)(C)c1cc(I)c(O)c(CN)c1.Cl | Saluretic potency [14]: > 900 u equiv min-1; Saluretic potency [12]: 2.1 u equiv; Saluretic potency [5]: 3.6 u equiv |
| 1.4 u equiv | 2.4 u equiv | 2.9 u equiv | – | Cl.NCc1c(O)c(Cl)cc(Cl)c1Cl | Saluretic potency [15]: 800 u equiv min-1; Saluretic potency [5]: 0.5 u equiv |
| – | < 0.2 u equiv | < 0.3 u equiv | – | CN(Cc1c(O)c(Cl)cc(Cl)c1Cl)CC1CCCO1 (centres undefined) | Saluretic potency [13]: 250 u equiv min-1 |

| Compound | Saluretic potency [4] | Saluretic potency [6] | Saluretic potency [7] | Saluretic potency [8] | also measured |
| --- | --- | --- | --- | --- | --- |
| CC(C)(C)c1cc(I)c(O)c(CNC2=NCCO2)c1 | – | < 0.2 u equiv | < 0.3 u equiv | – | – |
| CC(C)(C)c1cc(I)c(O)c(CNC2=NCCN2)c1 | – | < 0.2 u equiv | < 0.3 u equiv | 0 u equiv min-1 | – |
| COc1c(I)cc(C(C)(C)C)cc1C[N+](C)(C)C.[I-] | – | – | – | 0 u equiv min-1 | – |
| CC(C)(C)c1cc(I)c(O)c(C[N+](C)(C)C)c1.[I-] | – | 0.2 u equiv | < 0.3 u equiv | 0 u equiv min-1 | – |
| CN1CCN(Cc2cc(C(C)(C)C)cc(Cl)c2O)CC1.Cl | – | < 0.2 u equiv | < 0.3 u equiv | 0 u equiv min-1 | – |
| CC(C)(C)c1cc(I)c(O)c(CNC2=NCCS2)c1 | – | < 0.2 u equiv | < 0.3 u equiv | – | – |

Reference: ChEMBL document CHEMBL1122081, “2-(Aminomethyl)phenols, a new class of saluretic agents. 4. Effects of oxygen and/or nitrogen substitution” (J Med Chem, 1982)
